# Results published in ChEMBL document CHEMBL2413055, “Synthesis of substituted diphenyl sulfones and their structure-activity relationship with the antagonism of 5-НТ6 receptors” (Bioorg Med Chem, 2013).
# Molecular target: T1, 5-hydroxytryptamine receptor 6 (Homo sapiens, UniProt P50406)
# Experiment: Partial agonist activity at recombinant human 5-HT6 receptor expressed in HEK293 cells assessed as induction of intracellular cAMP production after 30 mins
# Assay type: functional, cell-based
# T1 sequence (P50406 whole entry): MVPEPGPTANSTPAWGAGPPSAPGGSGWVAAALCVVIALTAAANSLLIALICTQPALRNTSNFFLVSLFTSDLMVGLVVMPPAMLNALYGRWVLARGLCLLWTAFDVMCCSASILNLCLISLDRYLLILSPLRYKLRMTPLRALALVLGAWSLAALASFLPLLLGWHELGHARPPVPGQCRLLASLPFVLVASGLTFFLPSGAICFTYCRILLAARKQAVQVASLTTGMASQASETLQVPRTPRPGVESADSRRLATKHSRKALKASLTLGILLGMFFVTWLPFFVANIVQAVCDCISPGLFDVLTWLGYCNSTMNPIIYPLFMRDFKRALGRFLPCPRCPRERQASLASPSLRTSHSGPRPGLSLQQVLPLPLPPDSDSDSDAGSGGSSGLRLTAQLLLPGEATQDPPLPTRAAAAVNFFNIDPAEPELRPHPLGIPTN
row,Structure (SMILES),Activity
1,CN(C)c1cc(N2CCNCC2)ccc1S(=O)(=O)c1ccccc1,17%

# Molecular target: T1, 5-hydroxytryptamine receptor 6
# Experiment: Displacement of [3H]-lysergic acid diethylamide from human 5-HT6 receptor expressed in HEK293 cell membranes after 3.5 hrs
row,Structure (SMILES),Ki
1,Cc1cc(N2CCNCC2)c2c(c1)N(S(=O)(=O)c1ccccc1Cl)CCO2,0.2 nM

# Molecular target: T1, 5-hydroxytryptamine receptor 6
# Experiment: Antagonist activity at recombinant human 5-HT6 receptor expressed in HEK293 cells assessed as 5-HT-induced intracellular cAMP production after 30 mins
# Assay type: functional, cell-based
# Outline: (§1)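 Human 5-HT6R in HEK cells under a tetracycline-inducible T-REx promoter, induced with 1 µg/mL tetracycline the day before. Cells in HBSS/5 mM HEPES pH 7.4, 0.05% BSA and IBMX, about 4000 per well. IC50 from 4-parameter fit, in duplicate. Ki by Cheng-Prusoff using 5-HT EC50 measured alongside.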
row,Structure (SMILES),Ki
1,O=S(=O)(c1ccccc1)c1ccccc1 [(PHENYLSULFONYL)BENZENE],1600 nM
2,Nc1ccccc1S(=O)(=O)c1ccccc1,491 nM
3,Nc1ccc(S(=O)(=O)c2ccc(N)cc2)cc1 [DAPSONE],183 nM
4,CNc1cc(-c2cccnc2)ccc1S(=O)(=O)c1ccccc1,48.3 nM
5,Nc1cc(N2CCNCC2)ccc1S(=O)(=O)c1ccccc1,1.65 nM
6,O=S(=O)(c1ccccc1)c1ccc(N2CCNCC2)cc1,10.8 nM
7,CNc1cc(-c2ccccc2)ccc1S(=O)(=O)c1ccccc1,153 nM
8,Nc1ccc(S(=O)(=O)c2ccc(N)c(N)c2)cc1,564 nM
9,CC(=O)Nc1cc(N2CCNCC2)ccc1S(=O)(=O)c1ccccc1,8.3 nM
10,CNc1ccccc1S(=O)(=O)c1ccccc1,24.3 nM
11,CN(C)c1cc(N2CCNCC2)ccc1S(=O)(=O)c1ccccc1,30.1 nM
12,CN(C)c1ccccc1S(=O)(=O)c1ccccc1,2040 nM
13,COc1ccccc1S(=O)(=O)c1ccccc1,866 nM

# Molecular target: T1, 5-hydroxytryptamine receptor 6
# Experiment: Antagonist activity at 5-HT6 receptor (unknown origin)
# Outline: as §1
row,Structure (SMILES),IC50
1,CCNc1cc(N2CCNCC2)ccc1S(=O)(=O)c1ccccc1,2.7 nM
